Laboratory results reported in ChEMBL document CHEMBL1126149, “Centrally acting alpha 1-adrenoceptor agonists based on hexahydronaphth[2,3-b]-1,4-oxazines and octahydrobenzo[g]quinolines” (1992).

Assays:
[1] = molecular target: T1, Adrenergic receptor alpha-1 (Homo sapiens) (UniProt P35348+P25100+P35368); experiment: Alpha-1-adrenergic activity as potency in rabbit ear artery compared to noradrenaline; assay type: functional, tissue-based; settings: Oryctolagus cuniculus, target entry is the homologue from another species
How it was run: (§1)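 Isolated rabbit ear artery segment, circular smooth muscle tension measured isometrically; cocaine blocks neuronal uptake, rauwolscine blocks α2-receptors. Cumulative noradrenaline curve (10^-10–10^-5 M) sets the maximum, then after washout a cumulative curve for the test drug. pD2 = −log molar concentration giving 50% of NA maximum; efficacy = drug maximum relative to NA. n = 3-5.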

[2] = molecular target: T1, Adrenergic receptor alpha-1 (Homo sapiens); experiment: Alpha-1-adrenergic activity as efficacy in rabbit ear artery relative to noradrenaline; assay type: functional, tissue-based; settings: Oryctolagus cuniculus, target entry is the homologue from another species; how it was run: as §1
[3] = organism: Rattus norvegicus; experiment: Alpha-1/Alpha-2-agonistic activity by measuring their potency in pithed rat based on noradrenaline; assay type: functional
How it was run: (§2)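 Pithed rats with jugular vein catheter for iv dosing and carotid catheter for arterial pressure, about 15 min equilibration. Single increasing iv doses are given and the rise in diastolic pressure is read to build a dose-response curve. pD2 is taken from that curve; efficacy is relative to noradrenaline. n = 3.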

[4] = organism: Rattus norvegicus; experiment: Alpha-1/Alpha-2-agonistic activity by measuring their efficacy in pithed rat based on noradrenaline; assay type: functional; how it was run: as §2
[5] = organism: Rattus norvegicus; experiment: Change in blood pressure was reported in pithed rat; assay type: functional; how it was run: as §2
[6] = molecular target: T1, Adrenergic receptor alpha-1 (Homo sapiens); experiment: alpha-1-adrenergic activity by measuring their potency in rabbit ear artery based on noradrenaline; assay type: functional, tissue-based; settings: Oryctolagus cuniculus, target entry is the homologue from another species; how it was run: as §1
[7] = molecular target: T1, Adrenergic receptor alpha-1 (Homo sapiens); experiment: alpha-1-adrenergic activity by measuring their efficacy in rabbit ear artery based on noradrenaline; assay type: functional, tissue-based; settings: Oryctolagus cuniculus, target entry is the homologue from another species; how it was run: as §1
[8] = organism: Rattus norvegicus; experiment: Alpha-1/alpha-2-agonistic activity by measuring their efficacy in pithed rat based on noradrenaline; assay type: functional; how it was run: as §2
[9] = organism: Rattus norvegicus; experiment: alpha-1/alpha-2-agonistic activity by measuring their potency in pithed rat based on noradrenaline; assay type: functional; how it was run: as §2
[10] = molecular target: T1, Adrenergic receptor alpha-1 (Homo sapiens); settings: Oryctolagus cuniculus; Artery
[11] = molecular target: T1, Adrenergic receptor alpha-1 (Homo sapiens); settings: Oryctolagus cuniculus; Artery; remark: listed apart in the source
[12] = organism: Rattus norvegicus; experiment: Alpha-1/alpha-2-agonistic activity by measuring their potency in pithed rat based on noradrenaline; assay type: functional; how it was run: as §2
[13] = organism: Rattus norvegicus; experiment: alpha-1/alpha-2-agonistic activity by measuring their efficacy in pithed rat based on noradrenaline; assay type: functional; how it was run: as §2

Row | SMILES | pD2 [1] | E [2] | pD2 [3] | E [4] | Increase in blood pressure (P/R) [5] [%] | further results
1 | COc1ccc(SC)c2c1CC1C(CCCN1C)C2 (stereo in doubt; 33) [listing 1 of 2 here] | 8.4 | 109 |  |  |  | 
2 | COc1ccc(SC)c2c1CC1C(CCCN1C)C2 (stereo in doubt; trans) |  |  | 6.92 | 72 | -79 | 
3 | COc1ccc(SC)c2c1C[C@H]1[C@@H](C2)OCCN1C (stereo in doubt; 14) [listing 1 of 2 here] |  |  |  |  |  | pD2 [6]: 7.5; E [7]: 110
4 | CCSc1ccc(OC)c2c1CC1OCCN(C)C1C2 (centres undefined) |  | 95 |  |  | -80 | E [8]: 86; pD2 [9]: 6.48; pD2 [6]: 8.2
5 | NC[C@H](O)c1ccc(O)c(O)c1 |  |  |  |  |  | PD2 [10]: 7.7; E [11]: 100
6 | COc1ccc(Cl)c2c1CC1C(C2)OCCN1C (centres undefined) | 5.97 | 89 |  | 40 | -5 | pD2 [12]: 5.89
7 | CCSc1ccc(OC)c2c1CC1CCCN(C)C1C2 (stereo in doubt) [listing 1 of 2 here] |  |  | 6.12 | 18 | -25 | 
8 | CCN1CCOC2Cc3c(SC)ccc(OC)c3CC21 (centres undefined) | 7.42 | 98 | 6.84 | 79 | -84 | 
9 | CCSc1ccc(OC)c2c1CC1CCCN(C)C1C2 (stereo in doubt; 31) [listing 1 of 2 here] |  |  | 6.68 | 80 | -93 | 
10 | CCSc1ccc(OC)c2c1CC1CCCN(C)C1C2 (stereo in doubt) [listing 2 of 2 here] | < 4 |  |  |  |  | 
11 | CCCN1CCOC2Cc3c(SC)ccc(OC)c3CC21 (centres undefined) | 6.78 | 98 | 6.18 | 38 | -76 | 
12 | COc1ccc(SC)c2c1CC1C(CCCN1C)C2 (stereo in doubt; 33) [listing 2 of 2 here] |  |  | 7.36 | 85 | -87 | 
13 | COc1ccc(SC)c2c1C[C@H]1[C@@H](C2)OCCN1C (stereo in doubt; 15) [listing 1 of 2 here] |  |  | 6.19 | 23 | -40 | 
14 | COc1ccc(SC)c2c1CC1C(CCCN1C)C2 (stereo in doubt; cis) [listing 1 of 2 here] |  |  | <4 |  |  | 
15 | COc1ccc(SC)c2c1C[C@H]1[C@@H](C2)OCCN1C (stereo in doubt; 14) [listing 2 of 2 here] |  |  |  |  | -79 | pD2 [9]: 6.74; E [13]: 76
16 | CCC1CN(C)C2Cc3c(OC)ccc(SC)c3CC2O1 (centres undefined) | 5.35 | 42 | 6.1 | 20 | 0 | 
17 | COc1ccc(SC)c2c1C[C@@H](N)CC2 | 7.48 | 98 | 7.92 | 73 | -94 | 
18 | CCN1CC(C)OC2Cc3c(SC)ccc(OC)c3CC21 (centres undefined) | 6.47 | 93 | 6.45 | 29 | -34 | 
19 | COc1ccc(SC)c2c1CC1C(C2)OC(C)CN1C (centres undefined) |  | 67 |  |  |  | pD2 [9]: <4; pD2 [6]: 5.83
20 | CCSc1ccc(OC)c2c1CC1CCCN(C)C1C2 (stereo in doubt; 31) [listing 2 of 2 here] | 6.46 | 97 |  |  |  | 
21 | COc1ccc([N+](=O)[O-])c2c1CC1C(C2)OCCN1C (centres undefined) |  | 85 |  |  | -22 | E [8]: 17; pD2 [9]: 6; pD2 [6]: 5.45
22 | COc1ccc(SC)c2c1C[C@H]1[C@@H](C2)OCCN1C (stereo in doubt; 15) [listing 2 of 2 here] | 5.4 | 100 |  |  |  | 
23 | COc1ccc(SC)c2c1CC1C(CCCN1C)C2 (stereo in doubt; cis) [listing 2 of 2 here] | < 4 |  |  |  |  | 
